From paper PMC8520753 (CPT: Pharmacometrics & Systems Pharmacology, 2021)
“Also recorded” adds a separate entry of the source. Like-named read-outs stand apart in the source and are kept apart here.

Assays:
[1] = integrated PopPK model in adults; cited from earlier work
[2] = target: CYP3A7 (Homo sapiens, UniProt P24462); test: In vitro analyses of CYP3A7 contribution; type: in vitro ADME; settings: historic and recently repeated in vitro analyses, unpublished, data on file
[3] = subject with a bodyweight of 70 kg; cited from earlier work
[4] = cited from earlier work
[5] = Refined pediatric population pharmacokinetic; type: in vivo, children (pediatric patients); settings: for Relative oral bioavailability: set to 100% for 0.12 mg/kg
Outline: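 Children from birth to <18 y (VTE and post-Fontan) received oral bodyweight-adjusted rivaroxaban at 0.4 mg–20 mg, as single or multiple o.d./b.i.d./t.i.d. doses of tablet, oral suspension or granules. Plasma concentrations were fitted by PopPK with an 82.48 kg adult reference weight. Age, dose/kg on F1, formulation on ka, renal function and Fontan were screened graphically, then against random-effect estimates.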

[6] = cited from earlier work; remark: listed apart in the source
[7] = PopPK fixed effect, children, reference BW 82.48 kg

CYP3A7, sequence (P24462 whole entry): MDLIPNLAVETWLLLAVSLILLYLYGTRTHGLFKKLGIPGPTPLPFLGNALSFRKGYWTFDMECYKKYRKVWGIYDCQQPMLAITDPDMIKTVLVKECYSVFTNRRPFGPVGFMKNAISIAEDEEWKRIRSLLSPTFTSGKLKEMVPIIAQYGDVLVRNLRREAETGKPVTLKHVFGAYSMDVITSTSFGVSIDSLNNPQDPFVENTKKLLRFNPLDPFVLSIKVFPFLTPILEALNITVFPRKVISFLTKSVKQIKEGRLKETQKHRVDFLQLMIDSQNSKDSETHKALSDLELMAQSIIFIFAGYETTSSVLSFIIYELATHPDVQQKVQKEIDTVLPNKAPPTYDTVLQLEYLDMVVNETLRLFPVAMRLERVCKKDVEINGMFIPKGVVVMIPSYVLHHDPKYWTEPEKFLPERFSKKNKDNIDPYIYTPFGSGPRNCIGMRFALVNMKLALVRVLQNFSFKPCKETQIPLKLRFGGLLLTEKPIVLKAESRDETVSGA

## O=C(NC[C@H]1CN(c2ccc(N3CCOCC3=O)cc2)C(=O)O1)c1ccc(Cl)s1 [rivaroxaban]
[1]
  Total plasma clearance: 6.58 L/h
[2]
  Contribution of CYP3A7 to the high clearance below 2 years: could also be excluded
[3]
  Total plasma clearance: 7.26 L/h
[4]; adult mass balance data
  Share of elimination by CYP3A, glomerular filtration and tubular secretion: ~ 54%
[4]; adult mass balance
  Excreted unchanged via feces: 7%
  Share of elimination by CYP2J2: 14%
  Share of elimination by CYP-independent hydrolysis: 14%
  Unaccounted in the mass balance study: 11%
[5]
  ka, tablet, granules for oral suspension and diluted ready-to-use oral suspension: 0.799 h⁻¹
  ka, undiluted ready-to-use oral suspension: 0.226 h⁻¹
[5]; PopPK fixed effect, children
  ka for tablets, granules and diluted suspension: 0.799 h⁻¹
  ka for undiluted suspension: 0.226 h⁻¹
[5]; [7]
  CL for subject with BW of 82.48 kg: 8.02 L/h
  Q for subjects with BW of 82.48 kg: 2.50 L/h
  Vc for subject with BW of 82.48 kg: 53.2 L
  Vp for subject with BW of 82.48 kg: 59.1 L
[5]; allometric exponent, assumed identical for Vc and Vp
  Exponent to scale Vc and Vp on BW: 0.821
[5]; allometric exponent, children
  Exponent to scale Q on BW: 0.761
[5]; at 0.30 mg/kg
  Relative oral bioavailability: 79.1%
[5]; at 0.50 mg/kg
  Relative oral bioavailability: 68.1%
[5]; covariate analysis
  Effect of bodyweight on CL, Q, Vc and Vp: significant effect
[5]; covariate analysis, age 0 to 18 years
  Effect of age on CL or F1: No effect
[5]; covariate analysis, four approaches, eGFR 43.8 to 456 ml/min/1.73 m^2
  Influence of renal function on PK: None of the four methods to test for an influence of renal function led to a significant improvement; also recorded: None of the four tested methods could improve the model fit
[5]; exploratory evaluation
  Effect of comedication (weak or moderate CYP3A4 inhibitors, CYP3A4 inducers) on CL or F1: no significant effect
[5]; human, plasma, oral
  clearance: 134 mL/min
[5]; random effect on CL
  ωCL2 (exponential), interindividual variability: 0.0705
[5]; random effect on F1
  ωF12 (exponential), interindividual variability: 0.0612
[5]; sqrt{exp(ω^2)-1}*100
  Population variation of CL (interindividual variability): 27.0%
  Population variation of F1 (interindividual variability): 25.1%
[5]; ~0.1 to 0.5 mg/kg single doses
  Dose-dependency of relative oral bioavailability: decrease with increasing dose per bodyweight
[6]
  Biopharmaceutics Classification System class: class 2
